In paper PMC6785039 (Nature, 2019):
“And” between values parts separate entries of the source, which are not always exact repeats. Equal entries are not always repeated.

Tests used:
SLC19A1 [1] = molecular target: T1, SLC19A1 (Homo sapiens, UniProt P41440); assay: [32P] 2’3’-cGAMP uptake and competition uptake assay in THP-1 cells; type: cell-based; conditions: for 2’3’-cGAMP uptake, time course with inhibitor in culture medium: 500 μM, various cell lines (THP-1, U937, K562); for IC50: IC50, competition of [32P] 2’3’-cGAMP uptake, THP-1 cells, varying concentrations of competing, unlabeled ligand, 1 nM [32P] 2’3’-cGAMP; for [32P] 2’3’-cGAMP uptake in presence of unlabeled nucleotide: 200 μM competing; for CDN uptake: human cell lines and primary cells ex vivo; for CDN uptake and/or stimulation: human cells
T1 sequence (P41440 1-591): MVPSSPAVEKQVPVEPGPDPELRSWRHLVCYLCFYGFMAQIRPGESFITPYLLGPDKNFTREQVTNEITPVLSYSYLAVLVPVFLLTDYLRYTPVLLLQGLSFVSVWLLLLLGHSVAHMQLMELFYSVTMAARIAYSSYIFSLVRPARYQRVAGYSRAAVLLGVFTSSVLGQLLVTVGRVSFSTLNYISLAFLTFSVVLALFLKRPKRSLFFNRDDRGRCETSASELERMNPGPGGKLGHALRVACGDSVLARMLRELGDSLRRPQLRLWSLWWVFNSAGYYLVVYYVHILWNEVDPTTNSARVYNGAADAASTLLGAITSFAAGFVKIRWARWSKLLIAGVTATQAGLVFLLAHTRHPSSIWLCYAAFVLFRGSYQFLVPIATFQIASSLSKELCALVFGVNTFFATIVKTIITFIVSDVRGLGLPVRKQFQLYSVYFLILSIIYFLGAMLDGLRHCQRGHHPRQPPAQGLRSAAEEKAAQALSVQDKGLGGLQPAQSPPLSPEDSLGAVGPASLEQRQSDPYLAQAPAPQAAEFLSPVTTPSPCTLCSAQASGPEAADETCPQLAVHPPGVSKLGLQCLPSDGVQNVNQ

SLC19A1 [2] = molecular target: T1, SLC19A1; assay: [32P] 2’3’-cGAMP uptake assay in human PBMCs; type: cell-based
THP-1 cells = type: cell-based, human; conditions: hIFN-β 100 ng/ml, sulfasalazine at high concentrations
STING = STING pathway activation; type: cell-based, human; conditions: THP-1 pre-treated with 5 μM
Outline: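 Stimulated 4 h with 100 µM 2'3'-cGAMP, with or without digitonin (5 µg/mL). Read-outs were IFNB1 mRNA by RT-qPCR and STING dimerization/phosphorylation by semi-native PAGE immunoblot. Means of n=2 technical replicates.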

SLC19A1 [3] = molecular target: T1, SLC19A1; assay: [32P] 2’3’-cGAMP uptake assay in K562 cells; type: cell-based; conditions: 5 μM, one hour
murine splenocytes = assay: [32P] 2’3’-cGAMP uptake assay in primary murine splenocytes; type: cell-based, mouse; conditions: 500 μM competing, unlabeled
SLC19A1 [4] = molecular target: T1, SLC19A1; assay: [3H]-methotrexate uptake assay in THP-1 cells; type: cell-based; conditions: SLC19A1-depleted THP-1 cells, 1h
Outline: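 Cells washed and resuspended at 4x10^6/ml in MHS buffer (20 mM HEPES, 235 mM sucrose, pH 7.4 with MgO). Exposed to 12.3 nM [3H]-methotrexate at 37°C and 5% CO2 for 1 h. Radioactivity was counted by liquid scintillation for 3 min per sample, and counts per minute were normalized to total protein.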

[5] = 500 μM excess, unlabeled, three hours, six healthy donors

Molecule	2’3’-cGAMP uptake, time course with inhibitor in culture medium (SLC19A1 [1])	IC50 (SLC19A1 [1])	[32P] 2’3’-cGAMP uptake in PBMCs (SLC19A1 [2]; [5])	effect on reporter responses to hIFN-β (THP-1 cells)	CDN uptake and/or stimulation (SLC19A1 [1])	other results
CN1c2c(nc(N)[nH]c2=O)NCC1CNc1ccc(C(=O)N[C@@H](CCC(=O)O)C(=O)O)cc1 (stereo partly shown) [5-me-THF, 5-methyl-tetrahydrofolic acid]	Sustained inhibition	0.0041 µM	strongly inhibited	did not inhibit	–	completeness of inhibition of [32P] 2’3’-cGAMP uptake (SLC19A1 [1]; THP-1, compared to the other (anti-) folates): did not observe complete inhibition; trans-stimulation of 2’3’-cGAMP influx by preloading the cells (SLC19A1 [1]; THP-1, preloaded 30 min, washed, [32P] 2’3’-cGAMP for one hour): augmented
N-hydroxysuccinimide (NHS)-methotrexate [NHS-methotrexate]	–	–	–	–	–	2’3’-cGAMP influx in treated cells (SLC19A1 [1]; THP-1, 5 μM, one hour): much reduced; STING activation by 2’3’-cGAMP (STING): blocks STING activation; [32P] 2’3’-cGAMP uptake in PBMCs (SLC19A1 [2]; 5 μM pre-treatment, one hour, four healthy donors): strongly inhibited; 2’3’-cGAMP influx in treated cells (SLC19A1 [3]): much reduced
Nc1ncnc2c1ncn2[C@@H]1O[C@H](COP(=O)(O)O)[C@@H](O)[C@H]1O [AMP]	–	–	–	–	–	[32P] 2’3’-cGAMP uptake in presence of unlabeled nucleotide (SLC19A1 [1]; THP-1, one hour): slightly inhibited
O=C(O)c1cc(/N=N/c2ccc(S(=O)(=O)Nc3ccccn3)cc2)ccc1O [sulfasalazine]	Sustained inhibition	2.1 µM and 2.06 µM	strongly inhibited	blocked	almost completely blocked	CDN uptake (SLC19A1 [1]): inhibited
CN(Cc1cnc2nc(N)nc(N)c2n1)c1ccc(C(=O)N[C@@H](CCC(=O)O)C(=O)O)cc1 [methotrexate]	Sustained inhibition	–	strongly inhibited	did not inhibit	almost completely blocked	CDN uptake (SLC19A1 [1]): inhibited; 2’3’-cGAMP uptake by murine splenocytes (murine splenocytes): did not inhibit; uptake of methotrexate in SLC19A1-depleted cells (SLC19A1 [4]): nearly abolished
Nc1nc(=O)c2nc(CNc3ccc(C(=O)N[C@@H](CCC(=O)O)C(=O)O)cc3)cnc2[nH]1 [folic acid]	Sustained inhibition	4.8 µM and 4.79 µM	–	–	almost completely blocked	–
Nc1nc2c(ncn2[C@@H]2O[C@H](COP(=O)(O)O)[C@@H](O)[C@H]2O)c(=O)[nH]1 [GMP]	–	–	–	–	–	[32P] 2’3’-cGAMP uptake in presence of unlabeled nucleotide (SLC19A1 [1]; THP-1, one hour): slightly inhibited
